MrgX1 allo act: human MrgX1 positive allosteric modulation, primary screen; MrgX1-HEK293, Fluo-4 calcium flux, FDSS; active compounds read high; B-score at 10 µM; 310,000 tested, 0.63% active;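 active means plate-corrected calcium response at least 3 library SD above typical, normal starting fluorescence, not activating the receptor alone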;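 further: compound read alongside a low EC10 to EC30 dose of BAM8-22 agonist; peak minus trough fluorescence over baseline measured at the second addition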
Target sequence (Q96LB2 whole entry, looked up): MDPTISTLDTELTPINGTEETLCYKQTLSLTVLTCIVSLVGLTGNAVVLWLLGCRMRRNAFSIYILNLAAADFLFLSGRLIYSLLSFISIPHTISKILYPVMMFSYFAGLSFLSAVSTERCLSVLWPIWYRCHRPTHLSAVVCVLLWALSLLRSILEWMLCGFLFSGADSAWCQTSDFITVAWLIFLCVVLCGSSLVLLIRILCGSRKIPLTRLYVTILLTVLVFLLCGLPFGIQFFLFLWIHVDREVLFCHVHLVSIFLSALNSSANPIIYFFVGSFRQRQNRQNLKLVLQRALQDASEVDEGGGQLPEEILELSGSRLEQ
RGS4 pot: potentiators or activators of RGS4 | 310,000 tested, 0.92% active | B-score at 10 µM | HEK293 M3R/inducible RGS4, carbachol calcium flux Fluo4; active compounds read low;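 active means B-score of the integrated calcium signal more than 4 SD below the library mean, with starting fluorescence not abnormally high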;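 further: negative B-score means reduced calcium response which marks RGS4 activation or potentiation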
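Assay system: Inducible-RGS4 HEK293 cells carrying M3 receptor | Schedule: Compound preincubation 20 min at room temperature before agonist | Signal: Kinetic calcium fluorescence imaging with Fluo4-AM dye, 2 µM | Read-out basis: B score from integrated fluorescence ratio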
RGS4 block: human RGS4 inhibition; HEK293 M3R/RGS4 inducible, Fluo-4 calcium flux; active compounds read high; triggered by carbachol at its EC20; B-score at 10 µM; 310,000 tested, 0.45% active;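 active means B-score, a plate-corrected calcium signal, over three deviations above library mean, with baseline fluorescence within five deviations of library mean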;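 further: RGS4 expression induced by doxycycline in cells with stable M3 receptor; B-score is computed from the integrated fluorescence ratio over baseline after carbachol; higher B-score means a larger calcium signal and so more RGS4 inhibition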
Target sequence (P49798 whole entry, looked up): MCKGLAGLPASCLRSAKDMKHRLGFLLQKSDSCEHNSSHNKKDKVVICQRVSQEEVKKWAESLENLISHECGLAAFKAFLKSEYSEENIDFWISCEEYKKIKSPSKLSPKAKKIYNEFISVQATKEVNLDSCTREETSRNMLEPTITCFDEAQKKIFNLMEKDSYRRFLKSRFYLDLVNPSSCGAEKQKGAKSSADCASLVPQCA
MrgX1 ag: agonists of human MrgX1 receptor. Q96LB2. MrgX1-HEK293 cells, Fluo-4 calcium fluorescence, agonist mode; active compounds read high. B-score at 10 µM. 310,000 tested, 0.44% active;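 active means calcium response B-score plate-corrected fluorescence ratio at least 3 library SD, with starting fluorescence B-score inside 5 SD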
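Assay system: MrgX1-expressing HEK293 cells / Amount: fifteen thousand cells per well / Doses: test compound in the initial addition of three / Timing: cells plated overnight, dye loaded 0.5 h 37 °C, 0.5 h room temperature / Technique: kinetic calcium dye fluorescence, Fluo-4 NW / Control set: positive and negative controls per plate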
MrgX1 antag: human MrgX1 receptor antagonism, primary screen | Q96LB2 | MRGX1-HEK293 calcium flux, Fluo-4, BAM8-22 antagonism; active compounds read low | B-score at 10 µM | 310,000 tested, 1.3% active;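 active means calcium-response B-score plate-corrected more than 3 library SD below zero, starting fluorescence within 5 deviations, no agonist response on first addition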;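 further: peak minus trough fluorescence over baseline after final BAM8-22 challenge near maximal dose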
MrgX1 antag conf: human MrgX1 receptor antagonism, re-confirmation screen | shares compounds with MrgX1 antag | MrgX1-HEK293, BAM8-22 calcium flux, Fluo-4; active compounds read low | remaining BAM8-22 calcium response % of control (active compounds read low), % at 10 µM | 2,300 tested, 19% active | AID 602420;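 active means remaining agonist calcium response no higher than 100% minus 3 SD of agonist-only control wells, with starting fluorescence near control levels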;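 further: agonist BAM8-22 given at a near maximal EC90 to ECmax level; peak minus minimum fluorescence divided by baseline after agonist addition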
HEK293 Ca flux: activity in parental HEK293 cells lacking MrgX1; shares compounds with MrgX1 antag; fluorescence ratio F(max-min)/F0 at 10 µM; 4,000 tested, 2% active; Fluo-4 calcium fluorescence, FDSS;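 active means duplicate-averaged calcium fluorescence ratio at least three times the standard deviation of buffer wells, a nonspecific response in parental cells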
HEK293 Ca counter: MrgX1 allosteric activator counter-screen hit in parental HEK293 cells; shares compounds with MrgX1 antag; parental HEK293 calcium flux, Fluo-4 fluorescence ratio; active compounds read high; fluorescence ratio F(max-min)/F0 at 10 µM; 4,000 tested, 0.4% active;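 active means calcium fluorescence ratio, averaged over duplicates, at least 3 SD of the buffer-well ratio, meaning a nonspecific response in receptor-free cells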;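 further: untransfected parental HEK293 lacking MrgX1 used as counterscreen for MrgX1 allosteric activators; fluorescence change taken during the second addition on a kinetic imager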
HEK293 Ca cntr2: MrgX1 activator counter-screen hit in parental HEK293 cells; shares compounds with MrgX1 antag; Fluo-4 calcium fluorescence (FDSS); active compounds read high; fluorescence ratio F(max-min)/F0 at 10 µM; 4,000 tested, 8.7% active; AID 624115;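 active means calcium fluorescence ratio at least three times the spread of buffer wells, meaning a non-specific response in parental cells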
Numbers without * were called inactive. Only some compounds are listed: those with a hit (about 3.5% of all), similar ones and a draw of the others.

CN1CCN(c2ccc(Cl)cc2NS(=O)(=O)c2ccccc2Cl)CC1 was read as MrgX1 allo act inactive, RGS4 pot inactive, RGS4 block inactive, MrgX1 ag inactive, MrgX1 antag -5.3*, MrgX1 antag conf 81.4%*, HEK293 Ca flux inactive, HEK293 Ca counter inactive and HEK293 Ca cntr2 inactive.
Oc1ccccc1CNc1cnc2ccccc2c1 was read as MrgX1 allo act inactive, RGS4 pot inactive, RGS4 block inactive, MrgX1 ag inactive and MrgX1 antag inactive.
Screening CCOc1ccc(NC(=O)CN2CCN(c3ccc(F)cc3)CC2)cc1 returned MrgX1 allo act inactive, RGS4 pot inactive, RGS4 block inactive, MrgX1 ag inactive, MrgX1 antag -5.51*, MrgX1 antag conf inactive, HEK293 Ca flux inactive, HEK293 Ca counter inactive and HEK293 Ca cntr2 inactive.
`Cc1ccc(C(=O)NC2(O)C(=O)c3ccccc3C2=O)cc1C` gave MrgX1 allo act inactive, RGS4 pot inactive, RGS4 block inactive, MrgX1 ag inactive and MrgX1 antag inactive.
CCC(=O)Nc1ccc(NC(=S)Nc2ccccc2)cc1 was read as MrgX1 allo act inactive, RGS4 pot inactive, RGS4 block inactive, MrgX1 ag inactive, MrgX1 antag -4.76*, MrgX1 antag conf inactive, HEK293 Ca flux inactive, HEK293 Ca counter inactive and HEK293 Ca cntr2 inactive.
For c1ccc(Oc2cc(-c3ccccc3)nc(-c3ccccc3)n2)cc1 the results were MrgX1 allo act inactive, RGS4 pot inactive, RGS4 block inactive, MrgX1 ag inactive and MrgX1 antag inactive.
Screening NC(=O)c1ccccc1NC(=O)c1ccoc1 returned MrgX1 allo act inactive, RGS4 pot inactive, RGS4 block inactive, MrgX1 ag inactive and MrgX1 antag inactive.
Screening O=C(NCCS(=O)(=O)NC1CCCC1)c1ccc(F)cc1 returned MrgX1 allo act inactive, RGS4 pot inactive, RGS4 block inactive, MrgX1 ag inactive, MrgX1 antag -4.91*, MrgX1 antag conf inactive, HEK293 Ca flux inactive, HEK293 Ca counter inactive and HEK293 Ca cntr2 inactive.
`CSc1nc2ccc3nc(NC(=O)c4ccccc4)sc3c2s1` gave MrgX1 allo act inactive, RGS4 pot inactive, RGS4 block inactive, MrgX1 ag inactive, MrgX1 antag -7.36*, MrgX1 antag conf inactive, HEK293 Ca flux inactive, HEK293 Ca counter inactive and HEK293 Ca cntr2 inactive.
For COc1cccc(N2CC(NS(=O)(=O)c3ccc4ccccc4c3)CC2=O)c1 (stereo not given) the results were MrgX1 allo act inactive, RGS4 pot inactive, RGS4 block inactive, MrgX1 ag inactive and MrgX1 antag inactive.
`O=C(NC1CC1)c1cc2c(s1)-c1ccccc1OC2` gave MrgX1 allo act inactive, RGS4 pot inactive, RGS4 block inactive, MrgX1 ag inactive, MrgX1 antag -5.21*, MrgX1 antag conf inactive, HEK293 Ca flux inactive, HEK293 Ca counter inactive and HEK293 Ca cntr2 inactive.
`C=CCn1c(-c2ccc(S(=O)(=O)N3CCOCC3)cc2)csc1=Nc1ccccc1` gave MrgX1 allo act inactive, RGS4 pot inactive, RGS4 block inactive, MrgX1 ag inactive, MrgX1 antag -7.91*, MrgX1 antag conf inactive, HEK293 Ca flux inactive, HEK293 Ca counter inactive and HEK293 Ca cntr2 inactive.
Screening CC(C)N(CC#CCC1(O)c2ccccc2-c2ccccc21)CCO returned MrgX1 allo act inactive, RGS4 pot inactive, RGS4 block inactive, MrgX1 ag inactive, MrgX1 antag -5.96*, MrgX1 antag conf inactive, HEK293 Ca flux inactive, HEK293 Ca counter inactive and HEK293 Ca cntr2 inactive.
For CCn1c(-c2cc3c(C(F)(F)F)nn(C)c3s2)n[nH]c1=S the results were MrgX1 allo act inactive, RGS4 pot inactive, RGS4 block inactive, MrgX1 ag inactive and MrgX1 antag inactive.
Screening CCC(C)C(=O)Nn1c(C2CC2)nc2cc(OC)c(OC)cc2c1=O (stereo not given) returned MrgX1 allo act inactive, RGS4 pot inactive, RGS4 block inactive, MrgX1 ag inactive and MrgX1 antag inactive.
Screening CCOC(=O)c1c(C)[nH]c(C)c1C(=O)CSc1nc2ccccc2c(=O)n1-c1ccccc1C returned MrgX1 allo act inactive, RGS4 pot inactive, RGS4 block inactive, MrgX1 ag inactive and MrgX1 antag inactive.
`CCC(C)c1ccc(OCC(=O)O)cc1` (stereo not given) gave MrgX1 allo act inactive, RGS4 pot inactive, RGS4 block inactive, MrgX1 ag inactive, MrgX1 antag -6.89*, MrgX1 antag conf inactive, HEK293 Ca flux inactive, HEK293 Ca counter inactive and HEK293 Ca cntr2 inactive.
Screening Nc1nc(/C=C/c2ccc(F)cc2)nc(-c2ccccc2O)n1 returned MrgX1 allo act inactive, RGS4 pot inactive, RGS4 block inactive, MrgX1 ag inactive, MrgX1 antag -6.78*, MrgX1 antag conf 83.7%*, HEK293 Ca flux inactive, HEK293 Ca counter inactive and HEK293 Ca cntr2 inactive.
CC(C)(C)c1ccc(OCC(O)CN2CCOCC2)cc1 (stereo not given) was read as MrgX1 allo act inactive, RGS4 pot inactive, RGS4 block inactive, MrgX1 ag inactive and MrgX1 antag inactive.
`Cc1nn(CCc2nn[nH]n2)c2nc(-c3ccc(C4CCCCC4)cc3)cc(C(F)(F)F)c12` gave MrgX1 allo act inactive, RGS4 pot -8.53*, RGS4 block inactive, MrgX1 ag inactive, MrgX1 antag -21.3*, MrgX1 antag conf 2.0%*, HEK293 Ca flux inactive, HEK293 Ca counter inactive and HEK293 Ca cntr2 83.6*.
For Cc1ccc2c(c1)sc(-c1ccc(N(C)C)cc1)[n+]2C the results were MrgX1 allo act inactive, RGS4 pot inactive, RGS4 block inactive, MrgX1 ag inactive, MrgX1 antag -11.3*, MrgX1 antag conf inactive, HEK293 Ca flux 0.658*, HEK293 Ca counter inactive and HEK293 Ca cntr2 inactive.

Screening data (PubChem)
